{"source": "paper PMC3113683", "about": "(Biochemistry, 2009)", "molecules": {"B1": {"name": "LYP-W620: genetic variant of LYP carrying Trp620 instead of Arg620 in the C-terminal domain (protein, UniProt Q9Y2R2 1-807, looked up, variant R620W)", "Tyrosine-protein phosphatase …": "MDQREILQKFLDEAQSKKITKEEFANEFLKLKRQSTKYKADKTYPTTVAEKPKNIKKNRYKDILPYDYSRVELSLITSDEDSSYINANFIKGVYGPKAYIATQGPLSTTLLDFWRMIWEYSVLIIVMACMEYEMGKKKCERYWAEPGEMQLEFGPFSVSCEAEKRKSDYIIRTLKVKFNSETRTIYQFHYKNWPDHDVPSSIDPILELIWDVRCYQEDDSVPICIHCSAGCGRTGVICAIDYTWMLLKDGIIPENFSVFSLIREMRTQRPSLVQTQEQYELVYNAVLELFKRQMDVIRDKHSGTESQAKHCIPEKNHTLQADSYSPNLPKSTTKAAKMMNQQRTKMEIKESSSFDFRTSEISAKEELVLHPAKSSTSFDFLELNYSFDKNADTTMKWQTKAFPIVGEPLQKHQSLDLGSLLFEGCSNSKPVNAAGRYFNSKVPITRTKSTPFELIQQRETKEVDSKENFSYLESQPHDSCFVEMQAQKVMHVSSAELNYSLPYDSKHQIRNASNVKHHDSSALGVYSYIPLVENPYFSSWPPSGTSSKMSLDLPEKQDGTVFPSSLLPTSSTSLFSYYNSHDSLSLNSPTNISSLLNQESAVLATAPRIDDEIPPPLPVWTPESFIVVEEAGEFSPNVPKSLSSAVKVKIGTSLEWGGTSEPKKFDDSVILRPSKSVKLRSPKSELHQDRSSPPPPLPERTLESFFLADEDCMQAQSIETYSTSYPDTMENSTSSKQTLKTPGKSFTRSKSLKILRNMKKSICNSCPPNKPAESVQSNNSSSFLNFGFANRFSKPKGPRNPPPTWNI"}, "B2": {"name": "LYP320: LYP truncation, amino acids 1−320 (protein)", "chain": "MDQREILQKFLDEAQSKKITKEEFANEFLKLKRQSTKYKADKTYPTTVAEKPKNIKKNRYKDILPYDYSRVELSLITSDEDSSYINANFIKGVYGPKAYIATQGPLSTTLLDFWRMIWEYSVLIIVMACMEYEMGKKKCERYWAEPGEMQLEFGPFSVSCEAEKRKSDYIIRTLKVKFNSETRTIYQFHYKNWPDHDVPSSIDPILELIWDVRCYQEDDSVPICIHCSAGCGRTGVICAIDYTWMLLKDGIIPENFSVFSLIREMRTQRPSLVQTQEQYELVYNAVLELFKRQMDVIRDKHSGTESQAKHCIPEKNHTLQ", "modifications": "left off: His6, end not stated, cleaved"}, "B3": {"name": "PEP: mouse homologue of LYP called PEST-enriched phosphatase (protein, UniProt P29352 1-802, looked up)", "Tyrosine-protein phosphatase …": "MDQREILQQLLKEAQKKKLNSEEFASEFLKLKRQSTKYKADKIYPTTVAQRPKNIKKNRYKDILPYDHSLVELSLLTSDEDSSYINASFIKGVYGPKAYIATQGPLSTTLLDFWRMIWEYRILVIVMACMEFEMGKKKCERYWAEPGETQLQFGPFSISCEAEKKKSDYKIRTLKAKFNNETRIIYQFHYKNWPDHDVPSSIDPILQLIWDMRCYQEDDCVPICIHCSAGCGRTGVICAVDYTWMLLKDGIIPKNFSVFNLIQEMRTQRPSLVQTQEQYELVYSAVLELFKRHMDVISDNHLGREIQAQCSIPEQSLTVEADSCPLDLPKNAMRDVKTTNQHSKQGAEAESTGGSSLGLRTSTMNAEEELVLHSAKSSPSFNCLELNCGCNNKAVITRNGQARASPVVGEPLQKYQSLDFGSMLFGSCPSALPINTADRYHNSKGPVKRTKSTPFELIQQRKTNDLAVGDGFSCLESQLHEHYSLRELQVQRVAHVSSEELNYSLPGACDASCVPRHSPGALRVHLYTSLAEDPYFSSSPPNSADSKMSFDLPEKQDGATSPGALLPASSTTSFFYSNPHDSLVMNTLTSFSPPLNQETAVEAPSRRTDDEIPPPLPERTPESFIVVEEAGEPSPRVTESLPLVVTFGASPECSGTSEMKSHDSVGFTPSKNVKLRSPKSDRHQDGSPPPPLPERTLESFFLADEDCIQAQAVQTSSTSYPETTENSTSSKQTLRTPGKSFTRSKSLKIFRNMKKSVCNSSSPSKPTERVQPKNSSSFLNFGFGNRFSKPKGPRNPPSAWNM"}}, "key": {"[1]": {"test_system": "T cell receptor (TCR) signaling", "conditions": "cited from earlier work"}, "LYP [2]": {"test_system": "LYP", "conditions": "ref [7], [18]; cited from earlier work"}, "LYP [3]": {"test_system": "LYP", "assay": "Phosphatase kinetics of LYP300 and LYP320 from E. coli on pTyr peptide", "format": "biochemical, human", "conditions": "purified from bacterial lysates"}, "[4]": {"assay": "Gel filtration chromatography", "format": "physicochemical", "conditions": "Superdex 75 10/300 GL; TNE and phosphatase buffers"}, "LYP [5]": {"test_system": "LYP", "assay": "Phosphatase kinetics of LYP300 and LYP320 from E. coli on DiFMUP", "format": "biochemical, human", "conditions": "purified from bacterial lysates", "summary_of_the_method": "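LYP300 and LYP320 (aa 1−300, 1−320) expressed in BL21(DE3) from pET28a. Purified by Ni2+-NTA, His tag cleaved with thrombin, protease removed on benzamidine, dialysed into 50 mM Tris-HCl pH 8.0, 0.5 mM EDTA, 1 mM DTT. 5 nM enzyme was assayed in Bis-Tris pH 6.0/DTT over a DiFMUP concentration range. Fluorescence (ex 360, em 460 nm) was read continuously at initial rate. Triplicates were corrected against no-enzyme blanks and fitted to Michaelis–Menten.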"}, "PEP": {"test_system": "PEP", "conditions": "immunoprecipitated full-length PEP vs amino acids 1−290; ref [5]; cited from earlier work"}}}
{"molecule": "B1", "values": [{"measurement": "Effect of variant on signaling", "setting": "[1]; ref [7], [18]", "value": "gain-of-function inhibitor of signaling"}, {"measurement": "Phosphatase activity of variant", "setting": "LYP [2]", "value": "increased phosphatase activity"}]}
{"molecule": "B2", "values": [{"measurement": "Activity relative to LYP300 on pTyr peptide", "setting": "LYP [3]", "value": "consistently less active than LYP300"}, {"measurement": "Oligomeric state by gel filtration", "setting": "[4]", "value": "elute as monomers"}, {"measurement": "Activity relative to LYP300 on DiFMUP", "setting": "LYP [5]", "value": "consistently less active than LYP300"}]}
{"molecule": "B3", "values": [{"measurement": "Inhibition of T cell receptor signaling", "setting": "[1]; T cells, ref [4]-[8]", "value": "potently inhibit T cell receptor (TCR) signaling"}, {"measurement": "Catalytic activity vs catalytic domain alone", "setting": "PEP", "value": "much lower than the activity of the catalytic domain alone"}]}
